No end group written: not given here.
Experiments:
Format in all cases: cell-based, Escherichia coli
[1] = tested on: E. coli SQ110 DTC 23S rRNA A2503C mutant; assay: MIC determination, E. coli SQ110 DTC 2503C mutant; conditions: 23S rRNA mutant 2503C; highest concentration 100 μM
In short: (§1)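 E. coli SQ110 DTC background (single chromosomal rrn allele, tolC knockout) carrying 23S rRNA mutations. Cells grown exponentially in LB, diluted to A650 0.005 in 96-well plates. Peptide added in LB and 2-fold serially diluted from a top final concentration of 100 μM. Incubated overnight at 37°C with shaking. Growth read by alamarBlue addition.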

[2] = tested on: E. coli SQ110 DTC 23S rRNA A2503C/A2059G double mutant; assay: MIC determination, E. coli SQ110 DTC 2503C/2059G double mutant; conditions: 23S rRNA double mutant; highest concentration 100 μM
In short: as §1

[3] = tested on: E. coli SQ110 DTC 23S rRNA 2059C mutant; assay: MIC determination, E. coli SQ110 DTC 2059C mutant; conditions: 23S rRNA mutant 2059C, first line so labelled (r6); highest concentration 100 μM
In short: as §1

RRIRPRPPRLPRPRPRPLPFPRPGPRPIPRPLPFP [Bac7_1–35]
0.75 µM: MIC, SQ110 DTC 2503C [1] | MIC, SQ110 DTC 2503C/2059G [2] | MIC, SQ110 DTC 2059C [3]

Reference: publication PMC4797290 (Nucleic Acids Research, 2016)
